Measurements taken from ChEMBL document CHEMBL4715795, “Urolinin: The First Linear Peptidic Urotensin-II Receptor Agonist” (J Med Chem, 2016).
The source made the active and inactive calls. No cut-off for these calls is given here. Numbered stars: 1 amine (or outer) side, 2 acyl side, 3 side chain; on linkers, the order of the positions; unused ones are H or OH. Bridge positions count the residues as written; N and C are the ends. Square brackets hold non-standard residues; d marks the D form. Peptide text beside a SMILES is read from it. ξ: configuration not given here. Tyr(3-NO2) = N[C@@H](Cc1ccc(O)c([N+](=O)[O-])c1)C(=O)O; X1 = O=C([C@H](Cc1ccc(O)c(S(=O)(=O)O)c1)N[*:1])[*:2]; 2Nal = N[C@@H](Cc1ccc2ccccc2c1)C(=O)O; ξ2Nal = NC(Cc1ccc2ccccc2c1)C(=O)O

Columns and labels:
Urotensin-2 receptor [1] = target: T1, Urotensin-2 receptor (Homo sapiens, UniProt Q9UKP6); assay: Agonist activity at human U-IIR expressed in HEK293-A cells by Fluo4-AM dye based intracellular calcium mobilization assay; format: functional, cell-based
T1 sequence (Q9UKP6 whole entry): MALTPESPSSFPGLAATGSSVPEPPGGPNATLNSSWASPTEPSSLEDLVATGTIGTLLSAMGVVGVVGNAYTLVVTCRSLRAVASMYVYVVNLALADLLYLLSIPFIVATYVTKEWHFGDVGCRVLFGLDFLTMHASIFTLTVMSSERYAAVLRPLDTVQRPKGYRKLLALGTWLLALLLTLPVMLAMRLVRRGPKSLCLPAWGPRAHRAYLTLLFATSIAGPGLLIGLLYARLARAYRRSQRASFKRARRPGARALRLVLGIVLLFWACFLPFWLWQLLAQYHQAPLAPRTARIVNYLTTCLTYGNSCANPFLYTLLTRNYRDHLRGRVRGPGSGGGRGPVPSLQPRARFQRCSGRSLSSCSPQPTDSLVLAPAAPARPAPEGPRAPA

Urotensin-2 receptor [2] = target: T1, Urotensin-2 receptor; assay: Displacement of [125I-Tyr9]-U-II from human U-IIR expressed in HEK293-A cells incubated for 30 mins by gamma counting based competition radioligand binding assay; format: cell-based
[3] = Half life in 25% human serum by RP-HPLC analysis; format: ADME, cell-free
In short: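 Peptide at 50 μg/mL final in RPMI with 25% (v/v) human serum, pre-equilibrated at 37 °C. Samples taken at set times into 6% TCA, iced 15 min, spun at 18000g. Supernatant run on C18 RP-HPLC, 25–80% acetonitrile gradient over 15 min at 30 °C, absorbance at 214 and 280 nm.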

[4] = target: Somatostatin receptor type 1 (Homo sapiens, UniProt P30872); assay: Displacement of [125I-Tyr11]-SS14 from human SSTR1 expressed in HEK293-A cells incubated for 30 mins by gamma counting based competition radioligand binding assay; format: cell-based
Somatostatin receptor type 1, sequence (P30872 whole entry): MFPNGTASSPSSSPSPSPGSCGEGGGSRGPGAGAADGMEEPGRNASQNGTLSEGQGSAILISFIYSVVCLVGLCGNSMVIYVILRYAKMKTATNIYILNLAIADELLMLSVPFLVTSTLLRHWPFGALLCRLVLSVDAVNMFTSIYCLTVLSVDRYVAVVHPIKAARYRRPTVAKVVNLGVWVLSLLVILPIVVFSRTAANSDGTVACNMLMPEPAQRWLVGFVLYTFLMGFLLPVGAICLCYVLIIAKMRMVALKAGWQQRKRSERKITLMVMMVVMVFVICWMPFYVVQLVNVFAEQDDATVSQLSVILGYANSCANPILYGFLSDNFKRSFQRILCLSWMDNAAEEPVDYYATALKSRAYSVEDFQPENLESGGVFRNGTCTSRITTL
In short: (§1)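 Competition binding on HEK293A cells overexpressing the given human SSTR subtype, seeded overnight. Binding buffer: 50 mM Tris-HCl pH 7.4, 5 mM MgCl2, 1 mM CaCl, 0.5% BSA, protease inhibitors. 100000 cpm [125I-Tyr11]-SS14 (chloramine-T iodinated, HPLC-purified) with varying competitor, 30 min at 37 °C. Cells washed four times in cold buffer, lysed in 1 N NaOH, gamma counted. Mean ± SD, three experiments in duplicate.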

[5] = target: Somatostatin receptor type 2 (Homo sapiens, UniProt P30874); assay: Displacement of [125I-Tyr11]-SS14 from human SSTR2 expressed in HEK293-A cells incubated for 30 mins by gamma counting based competition radioligand binding assay; format: cell-based; in short: as §1
Somatostatin receptor type 2, sequence (P30874 whole entry): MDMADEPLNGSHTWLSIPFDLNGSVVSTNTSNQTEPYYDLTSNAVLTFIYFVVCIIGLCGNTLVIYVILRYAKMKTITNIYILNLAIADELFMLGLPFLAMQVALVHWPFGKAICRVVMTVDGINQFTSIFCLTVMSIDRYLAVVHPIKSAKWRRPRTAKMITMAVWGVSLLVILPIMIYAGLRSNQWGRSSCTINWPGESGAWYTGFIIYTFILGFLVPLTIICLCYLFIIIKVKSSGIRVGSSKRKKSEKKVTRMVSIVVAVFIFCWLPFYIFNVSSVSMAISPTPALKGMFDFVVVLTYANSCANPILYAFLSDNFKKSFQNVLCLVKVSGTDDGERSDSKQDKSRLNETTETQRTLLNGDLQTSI

[6] = target: Somatostatin receptor type 5 (Homo sapiens, UniProt P35346); assay: Displacement of [125I-Tyr11]-SS14 from human SSTR5 expressed in HEK293-A cells incubated for 30 mins by gamma counting based competition radioligand binding assay; format: cell-based; in short: as §1
Somatostatin receptor type 5, sequence (P35346 whole entry): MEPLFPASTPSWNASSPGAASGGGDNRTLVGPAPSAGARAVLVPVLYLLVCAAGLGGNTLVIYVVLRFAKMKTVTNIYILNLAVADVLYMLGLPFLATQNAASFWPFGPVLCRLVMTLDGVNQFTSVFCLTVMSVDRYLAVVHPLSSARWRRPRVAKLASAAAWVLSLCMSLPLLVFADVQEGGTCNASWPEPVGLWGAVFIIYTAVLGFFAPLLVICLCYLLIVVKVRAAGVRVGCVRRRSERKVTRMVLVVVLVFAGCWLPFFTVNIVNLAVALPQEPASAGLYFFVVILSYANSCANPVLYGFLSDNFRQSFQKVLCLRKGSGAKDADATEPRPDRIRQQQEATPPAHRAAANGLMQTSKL

[7] = target: Somatostatin receptor type 3 (Homo sapiens, UniProt P32745); assay: Displacement of [125I-Tyr11]-SS14 from human SSTR3 expressed in HEK293-A cells incubated for 30 mins by gamma counting based competition radioligand binding assay; format: cell-based; in short: as §1
Somatostatin receptor type 3, sequence (P32745 whole entry): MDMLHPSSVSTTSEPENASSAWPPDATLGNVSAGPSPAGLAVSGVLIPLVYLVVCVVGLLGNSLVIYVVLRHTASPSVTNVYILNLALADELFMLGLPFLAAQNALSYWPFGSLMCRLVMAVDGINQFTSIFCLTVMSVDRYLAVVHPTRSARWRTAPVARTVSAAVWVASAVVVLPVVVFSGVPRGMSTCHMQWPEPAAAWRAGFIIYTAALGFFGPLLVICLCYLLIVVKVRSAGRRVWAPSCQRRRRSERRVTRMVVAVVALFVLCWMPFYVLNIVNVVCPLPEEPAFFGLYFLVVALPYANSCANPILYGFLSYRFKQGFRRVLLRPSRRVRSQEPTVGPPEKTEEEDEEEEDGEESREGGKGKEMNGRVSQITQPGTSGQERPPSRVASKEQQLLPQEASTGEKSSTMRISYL

VSMC [8] = assay: Agonist activity at U-IIR in pig aorta VSMC assessed as increase of ERK1/2 phosphorylation incubated for 15 mins by Western blot analysis relative to control; conditions: Sus scrofa, filed as agonist
In short: (§2)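 Primary smooth muscle cells from aortas of 4–6-month-old domestic pigs, grown from minced-tissue explants and used at passages 5–10. Cells were grown to 80% confluence, then exposed to peptide at 5 or 500 nM in 0.1% FCS/DMEM for 15 min. Lysates were taken in Tris/SDS buffer and probed on Western blot for phospho-ERK1/2 (Thr202/Tyr204). Signal was normalized to total ERK1/2 and to the untreated control. n = 2–4 independent experiments, each with 3–6 replicates.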

VSMC [9] = assay: Agonist activity at U-IIR in pig aorta VSMC assessed as increase of ERK1/2 phosphorylation at 5 nM incubated for 15 mins by Western blot analysis relative to control; conditions: Sus scrofa; in short: as §2
VSMC [10] = assay: Agonist activity at U-IIR in pig aorta VSMC assessed as increase of ERK1/2 phosphorylation at 500 nM incubated for 15 mins by Western blot analysis relative to control; conditions: Sus scrofa, filed as agonist; in short: as §2

| Molecule | EC50 (Urotensin-2 receptor [1]) [nM] | IC50 (Urotensin-2 receptor [2]) [nM] | half-life [3] [min] | other results |
| --- | --- | --- | --- | --- |
| H-TVFWKYCV-NH2 | 11.2 |  |  |  |
| CC(C)[C@H](NC(=O)[C@@H]1CSSC[C@H](NC(=O)[C@@H](N)[C@@H](C)O)C(=O)N[C@@H](Cc2ccccc2)C(=O)N[C@@H](Cc2c[nH]c3ccccc23)C(=O)N[C@@H](CCCCN)C(=O)N[C@@H](Cc2ccc(O)cc2)C(=O)N1)C(N)=O (H-TCFWKYCV-NH2; disulfide 2-7) | 3.9 |  |  |  |
| CC(C)[C@H](NC(=O)[C@@H]1CSSC[C@H](N)C(=O)N[C@@H](Cc2ccccc2)C(=O)N[C@@H](Cc2c[nH]c3ccccc23)C(=O)N[C@@H](CCCCN)C(=O)N[C@@H](Cc2ccc(O)cc2)C(=O)N1)C(N)=O (H-CFWKYCV-NH2; disulfide 1-6) | 0.83 |  |  |  |
| CCC(NC(=O)[C@H](Cc1ccc(O)cc1)NC(=O)[C@H](CCCCN)NC(=O)[C@H](Cc1c[nH]c2ccccc12)NC(=O)[C@H](Cc1c[nH]c2ccccc12)NC(=O)[C@@H](N)CC(N)=O)C(N)=O (stereo partly specified) | 60 | > 10000 | 50 |  |
| CCC(NC(=O)[C@H](Cc1ccc(O)cc1)NC(=O)[C@H](CCCCN)NC(=O)[C@H](Cc1c[nH]c2ccccc12)NC(=O)C(Cc1ccc2ccccc2c1)NC(=O)[C@@H](N)CC(N)=O)C(N)=O (stereo partly specified) | 108 | 7880 | 34 |  |
| CC[C@H](NC(=O)[C@H](Cc1ccc(O)c([N+](=O)[O-])c1)NC(=O)[C@H](CCCCN)NC(=O)[C@H](Cc1c[nH]c2ccccc12)NC(=O)[C@H](Cc1c[nH]c2ccccc12)NC(=O)[C@H](N)CC(N)=O)C(N)=O | 4.75 | 600 | 1320 | IC50 [4]: 6720 nM; IC50 [5]: 37500 nM; IC50 [6]: 28400 nM; IC50 [7]: 6070 nM |
| H-NWWKYD-NH2 | 50.4 |  |  |  |
| H-CFWKY-NH2 | 201 |  |  |  |
| H-NWWKYE-NH2 | 65.6 |  |  |  |
| NCCCC[C@H](NC(=O)[C@H](Cc1c[nH]c2ccccc12)NC(=O)[C@@H](N)Cc1ccccc1)C(=O)N[C@@H](Cc1ccc(O)cc1)C(N)=O (H-FWKY-NH2) | 179 |  |  |  |
| H-NWWKYT-NH2 | 143 |  |  |  |
| NCCCC[C@H](NC(=O)[C@@H](N)Cc1c[nH]c2ccccc12)C(=O)N[C@@H](Cc1ccc(O)cc1)C(N)=O (H-Trp-Lys-Tyr-NH2) | > 10000 |  |  |  |
| NCCCC[C@H](NC(=O)[C@H](Cc1c[nH]c2ccccc12)NC(=O)[C@H](Cc1c[nH]c2ccccc12)NC(=O)[C@@H](N)CC(N)=O)C(=O)N[C@@H](Cc1ccc(O)c([N+](=O)[O-])c1)C(=O)N[C@@H](CS)C(N)=O (H-NWWK[Tyr(3-NO2)]C-NH2) | 15.7 | 163 | 23 |  |
| H-DVFWKYCV-NH2 | 32.6 | 300 | 19 |  |
| CC(C)[C@H](NC(=O)[C@@H]1CSSC[C@H](NC(=O)[C@@H](N)CCC(N)=O)C(=O)N[C@@H](Cc2ccccc2)C(=O)N[C@@H](Cc2c[nH]c3ccccc23)C(=O)N[C@@H](CCCCN)C(=O)N[C@@H](Cc2ccc(O)cc2)C(=O)N1)C(N)=O (H-QCFWKYCV-NH2; disulfide 2-7) | 1.99 |  |  |  |
| H-FWKYC-NH2 | 141 |  |  |  |
| CCC(NC(=O)[C@H](Cc1ccc(O)c([N+](=O)[O-])c1)NC(=O)[C@H](CCCCN)NC(=O)[C@H](Cc1c[nH]c2ccccc12)NC(=O)[C@H](Cc1c[nH]c2ccccc12)NC(=O)[C@@H](N)CC(N)=O)C(N)=O (stereo partly specified) | 3.47 | 1090 | 55 |  |

| Molecule | EC50 (Urotensin-2 receptor [1]) [nM] | IC50 (Urotensin-2 receptor [2]) [nM] | half-life [3] [min] | other results |
| --- | --- | --- | --- | --- |
| NCCCC[C@H](NC(=O)[C@H](Cc1c[nH]c2ccccc12)NC(=O)[C@H](Cc1ccc2ccccc2c1)NC(=O)[C@@H](N)CC(N)=O)C(=O)N[C@@H](Cc1ccc(O)c([N+](=O)[O-])c1)C(=O)N[C@@H](CS)C(N)=O (H-N[2Nal]WK[Tyr(3-NO2)]C-NH2) | 8.13 | 430 | 37 |  |
| NCCCC[C@H](NC(=O)[C@H](Cc1c[nH]c2ccccc12)NC(=O)[C@@H](N)Cc1ccccc1)C(N)=O (H-Phe-Trp-Lys-NH2) | > 10000 |  |  |  |
| H-DHFWKYCV-NH2 | 29.8 |  |  |  |
| H-QVFWKYCV-NH2 | 9.63 |  |  |  |
| H-NWWKYC-NH2 | 10 | 1550 | 19 |  |
| COc1ccc(C[C@H](NC(=O)[C@H](CCCCN)NC(=O)[C@H](Cc2c[nH]c3ccccc23)NC(=O)[C@H](Cc2c[nH]c3ccccc23)NC(=O)[C@@H](N)CC(N)=O)C(=O)N[C@@H](CS)C(N)=O)cc1 (H-NWWKY(Me)C-NH2) | 10.2 | 890 | 15 |  |
| H-DNFWKYCV-NH2 | 155 |  |  |  |
| CCC(NC(=O)[C@H](Cc1ccc(O)cc1)NC(=O)[C@H](CCCCN)NC(=O)[C@H](Cc1c[nH]c2ccccc12)NC(=O)[C@H](Cc1ccc2ccccc2c1)NC(=O)[C@H](N)CC(N)=O)C(N)=O (stereo partly specified) | 25.5 | 4890 | 770 |  |
| NCCCC[C@@H]1NC(=O)[C@H](Cc2c[nH]c3ccccc23)NC(=O)[C@H](Cc2ccccc2)NC(=O)[C@@H](N)CSSC[C@@H](C(N)=O)NC(=O)[C@H](Cc2ccc(O)cc2)NC1=O (H-CFWKYC-NH2; disulfide 1-6) | 3.8 |  |  |  |
| CCC(NC(=O)[C@H](Cc1ccc(O)cc1)NC(=O)[C@H](CCCCN)NC(=O)[C@H](Cc1c[nH]c2ccccc12)NC(=O)[C@H](Cc1c[nH]c2ccccc12)NC(=O)[C@H](N)CC(N)=O)C(N)=O (stereo partly specified) | 23 | 4830 | 3120 | Activity (VSMC [8]): Dose-dependent effect; Activity (VSMC [9]): inactive; fold change (FC) (VSMC [10]): 1.9 |
| H-NWWKYS-NH2 | 91.5 |  |  |  |
| CC(C)[C@H](NC(=O)[C@@H]1CSSC[C@H](NC(=O)[C@@H](N)Cc2ccccc2)C(=O)N[C@@H](Cc2ccccc2)C(=O)N[C@@H](Cc2c[nH]c3ccccc23)C(=O)N[C@@H](CCCCN)C(=O)N[C@@H](Cc2ccc(O)cc2)C(=O)N1)C(N)=O (H-FCFWKYCV-NH2; disulfide 2-7) | 4.8 |  |  |  |
| H-TWWKYC-NH2 | 103 |  |  |  |
| CC(C)[C@H](NC(=O)[C@@H]1CSSC[C@H](NC(=O)[C@H](CC(=O)O)NC(=O)[C@@H]2CCCN2C(=O)[C@@H](NC(=O)[C@@H](N)CCC(=O)O)[C@@H](C)O)C(=O)N[C@@H](Cc2ccccc2)C(=O)N[C@@H](Cc2c[nH]c3ccccc23)C(=O)N[C@@H](CCCCN)C(=O)N[C@@H](Cc2ccc(O)cc2)C(=O)N1)C(=O)O |  |  |  | Activity (VSMC [8]): Dose-dependent effect; Activity (VSMC [9]): inactive; fold change (FC) (VSMC [10]): 2.4 |
| NCCCC[C@H](NC(=O)[C@H](Cc1c[nH]c2ccccc12)NC(=O)C(Cc1ccc2ccccc2c1)NC(=O)[C@@H](N)CC(N)=O)C(=O)N[C@@H](Cc1ccc(O)cc1)C(=O)N[C@@H](CS)C(N)=O (stereo partly specified) (H-N[ξ2Nal]WKYC-NH2) | 74.9 | 3060 | 17 |  |
| CC(C)[C@H](NC(=O)[C@@H]1CSSC[C@H](NC(=O)[C@@H](N)CC(=O)O)C(=O)N[C@@H](Cc2ccccc2)C(=O)N[C@@H](Cc2c[nH]c3ccccc23)C(=O)N[C@@H](CCCCN)C(=O)N[C@@H](Cc2ccc(O)cc2)C(=O)N1)C(N)=O (H-DCFWKYCV-NH2; disulfide 2-7) | 0.45 | 0.9 | 372 |  |
| NCCCC[C@H](NC(=O)[C@H](Cc1c[nH]c2ccccc12)NC(=O)[C@H](Cc1c[nH]c2ccccc12)NC(=O)[C@@H](N)CC(N)=O)C(=O)N[C@@H](Cc1ccc(O)c(S(=O)(=O)O)c1)C(=O)N[C@@H](CS)C(N)=O (H-NWWK[X1]C-NH2) | 330 | > 10000 | 11 |  |
